From ChEMBL document CHEMBL1121485, “Antiestrogens. Synthesis and evaluation of mammary tumor inhibiting activity of 1,1,2,2-tetraalkyl-1,2 -diphenylethanes” (1980)

Tests used:
[1] = target: T1, Estrogen receptor (Bos taurus) (UniProt Q9XSB5+P49884); test: Association constant for Estrogen receptor; type: protein assay
[2] = target: T1, Estrogen receptor (Bos taurus); test: Relative binding affinity for Estrogen receptor compared to 17-beta-estradiol; type: protein assay
[3] = target: T2, Estrogen receptor (Mus musculus) (UniProt O08537+P19785); test: Uterotrophic effect in mice as uterus dry weight(mg) compared to body weight(g) at 0 ug/day dose; type: functional, tissue-based
Outline: (§1)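 Mice aged 20 days at start, dosed sc once daily for 3 days (0.1 mL injections, arachis oil vehicle); vehicle-only control group. Killed 24 h after last dose; body weight recorded; uteri fixed in Bouin's solution 12 h, trimmed of connective tissue, washed with saturated alcoholic LiCl, dried 100 °C for 24 h, then weighed.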

[4] = target: T2, Estrogen receptor (Mus musculus); test: Anti-uterotrophic effect in mice as uterus dry weight(mg) compared to body weight(g) at 500 ug/day dose; type: functional, tissue-based; outline: as §1
[5] = target: T2, Estrogen receptor (Mus musculus); test: Uterotrophic effect in mice as uterus dry weight(mg) compared to body weight(g) at 100 ug/day dose; type: functional, tissue-based; outline: as §1
[6] = target: T2, Estrogen receptor (Mus musculus); test: Uterotrophic effect in mice as uterus dry weight(mg) compared to body weight(g) at 25 ug/day dose; type: functional, tissue-based; outline: as §1
[7] = target: T2, Estrogen receptor (Mus musculus); test: Uterotrophic effect in mice as uterus dry weight(mg) compared to body weight(g) at 5 ug/day dose; type: functional, tissue-based; outline: as §1
[8] = target: T2, Estrogen receptor (Mus musculus); test: Anti-uterotrophic effect in mice as uterus dry weight(mg) compared to body weight(g) at 0 ug/day dose; type: functional, tissue-based; outline: as §1
[9] = target: T2, Estrogen receptor (Mus musculus); test: Anti-uterotrophic effect in mice as uterus dry weight(mg) compared to body weight(g) at 10 ug/day dose; type: functional, tissue-based; outline: as §1
[10] = target: T2, Estrogen receptor (Mus musculus); test: Anti-uterotrophic effect in mice as uterus dry weight(mg) compared to body weight(g) at 100 ug/day dose; type: functional, tissue-based; outline: as §1
[11] = target: T2, Estrogen receptor (Mus musculus); test: Uterotrophic effect in mice as uterus dry weight(mg) compared to body weight(g) at 500 ug/day dose; type: functional, tissue-based; outline: as §1
[12] = target: T1, Estrogen receptor (Bos taurus); test: Ratio of association constants for estradiol and compound in estrogen receptor binding assay; type: protein assay
[13] = species on record: Mus musculus; test: Inhibition of estrone-stimulated uterine growth in mice at 10 ug
[14] = target: T2, Estrogen receptor (Mus musculus); test: Uterotrophic effect in mice as uterus dry weight(mg) compared to body weight(g) at 1000 ug/day dose; type: functional, tissue-based; outline: as §1
[15] = target: T2, Estrogen receptor (Mus musculus); test: Uterotrophic effect in mice as uterus dry weight(mg) compared to body weight(g) at 24 ug/day dose; type: functional, tissue-based; outline: as §1
[16] = target: T2, Estrogen receptor (Mus musculus); test: Uterotrophic effect in mice as uterus dry weight(mg) compared to body weight(g) at 250 ug/day dose; type: functional, tissue-based; outline: as §1
[17] = target: T2, Estrogen receptor (Mus musculus); test: Anti-uterotrophic effect in mice as uterus dry weight(mg) compared to body weight(g) at 1000 ug/day dose; type: functional, tissue-based; outline: as §1
[18] = target: T2, Estrogen receptor (Mus musculus); test: Uterotrophic effect in mice as uterus dry weight(mg) compared to body weight(g) at 80 ug/day dose; type: functional, tissue-based; outline: as §1
[19] = target: T2, Estrogen receptor (Mus musculus); test: Uterotrophic effect in mice as uterus dry weight(mg) compared to body weight(g) at 8 ug/day dose; type: functional, tissue-based; outline: as §1
[20] = target: T2, Estrogen receptor (Mus musculus); test: Anti-uterotrophic effect in mice as uterus dry weight(mg) compared to body weight(g) at 25 ug/day dose; type: functional, tissue-based; outline: as §1
[21] = target: T2, Estrogen receptor (Mus musculus); test: Anti-uterotrophic effect in mice as uterus dry weight(mg) compared to body weight(g) at 250 ug/day dose; type: functional, tissue-based; outline: as §1
[22] = target: T2, Estrogen receptor (Mus musculus); test: Anti-uterotrophic effect in mice as uterus dry weight(mg) compared to body weight(g) at 5 ug/day dose; type: functional, tissue-based; outline: as §1
[23] = species on record: Mus musculus; test: Inhibition of estrone-stimulated uterine growth in mice at 5 ug
[24] = species on record: Mus musculus; test: Inhibition of estrone-stimulated uterine growth in mice at 25 ug
[25] = species on record: Mus musculus; test: Inhibition of estrone-stimulated uterine growth in mice at 100 ug
[26] = species on record: Mus musculus; test: Inhibition of estrone-stimulated uterine growth in mice at 250 ug
[27] = species on record: Mus musculus; test: Inhibition of estrone-stimulated uterine growth in mice at 1000 ug
[28] = target: T2, Estrogen receptor (Mus musculus); test: Uterotrophic effect in mice as uterus dry weight(mg) compared to body weight(g) at 10 ug/day dose; type: functional, tissue-based; outline: as §1
[29] = target: T2, Estrogen receptor (Mus musculus); test: Uterotrophic effect in mice as uterus dry weight(mg) compared to body weight(g) at 2 ug/day dose; type: functional, tissue-based; outline: as §1
[30] = target: T2, Estrogen receptor (Mus musculus); test: Uterotrophic effect in mice as uterus dry weight(mg) compared to body weight(g) at 50 ug/day dose; type: functional, tissue-based; outline: as §1
[31] = species on record: Mus musculus; test: Inhibition of estrone-stimulated uterine growth in mice at 5 ug; remark: listed apart in the source
[32] = target: T2, Estrogen receptor (Mus musculus); test: Uterotrophic effect in mice as uterus dry weight(mg) compared to body weight(g) at 2.5 ug/day dose; type: functional, tissue-based; outline: as §1
[33] = target: T2, Estrogen receptor (Mus musculus); test: Anti-uterotrophic effect in mice as uterus dry weight(mg) compared to body weight(g) at 2.5 ug/day dose; type: functional, tissue-based; outline: as §1
[34] = species on record: Mus musculus; test: Inhibition of estrone-stimulated uterine growth in mice at 2.5 ug

T2 sequence (O08537 whole entry, looked up): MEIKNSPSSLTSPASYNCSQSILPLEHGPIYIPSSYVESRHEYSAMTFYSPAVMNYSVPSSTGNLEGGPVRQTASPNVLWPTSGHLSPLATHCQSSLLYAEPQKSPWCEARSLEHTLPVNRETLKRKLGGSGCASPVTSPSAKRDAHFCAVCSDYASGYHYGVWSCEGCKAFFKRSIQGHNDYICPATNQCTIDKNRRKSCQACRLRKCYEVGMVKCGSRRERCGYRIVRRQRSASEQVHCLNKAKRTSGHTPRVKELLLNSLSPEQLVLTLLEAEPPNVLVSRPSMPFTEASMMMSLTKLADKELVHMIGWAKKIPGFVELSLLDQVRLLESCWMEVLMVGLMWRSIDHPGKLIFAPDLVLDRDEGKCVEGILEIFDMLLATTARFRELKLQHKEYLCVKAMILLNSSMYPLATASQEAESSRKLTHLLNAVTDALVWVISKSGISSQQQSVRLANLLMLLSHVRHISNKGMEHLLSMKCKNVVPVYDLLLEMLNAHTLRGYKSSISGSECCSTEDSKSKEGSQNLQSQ
T2 sequence (P19785 whole entry, looked up): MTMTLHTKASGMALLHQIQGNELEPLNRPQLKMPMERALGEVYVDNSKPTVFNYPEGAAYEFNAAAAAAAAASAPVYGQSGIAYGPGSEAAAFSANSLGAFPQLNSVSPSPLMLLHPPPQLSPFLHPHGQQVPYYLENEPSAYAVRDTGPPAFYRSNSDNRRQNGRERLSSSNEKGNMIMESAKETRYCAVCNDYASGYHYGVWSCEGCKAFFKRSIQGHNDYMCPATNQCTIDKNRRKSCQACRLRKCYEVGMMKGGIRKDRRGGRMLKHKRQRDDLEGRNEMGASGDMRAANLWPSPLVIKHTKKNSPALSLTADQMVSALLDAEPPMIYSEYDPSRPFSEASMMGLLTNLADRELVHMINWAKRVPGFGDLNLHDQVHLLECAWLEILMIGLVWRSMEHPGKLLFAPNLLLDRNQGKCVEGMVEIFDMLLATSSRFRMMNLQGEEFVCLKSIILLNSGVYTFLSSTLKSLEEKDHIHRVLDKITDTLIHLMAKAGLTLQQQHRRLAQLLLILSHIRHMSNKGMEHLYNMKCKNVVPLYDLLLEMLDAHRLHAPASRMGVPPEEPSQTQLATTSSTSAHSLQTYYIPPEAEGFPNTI

| Structure (SMILES) | Ka [1] [M⁻¹] | RA [2] | RAC [12] | Effect [3] | Effect [4] | Effect [8] | Effect [9] | Effect [10] | Inhibition [13] [%] | Effect [14] | Effect [15] | Effect [16] | Effect [17] | Effect [18] | Effect [19] | Effect [20] | Effect [21] | Effect [22] | Inhibition [24] [%] | Inhibition [25] [%] | also measured |
| --- | --- | --- | --- | --- | --- | --- | --- | --- | --- | --- | --- | --- | --- | --- | --- | --- | --- | --- | --- | --- | --- |
| CCC(C)(c1ccc(O)cc1)C(C)(CC)c1ccc(O)cc1 (stereo not given) | 1.8e+07 | 0.0027 | 0.0025 | 15.4 | 42.2 | 14 | 34.6 | 38.2 | 10.4 |  |  | 50.1 |  |  |  | 34 |  |  | 13.1 |  | Effect [28]: 34.7; Effect [29]: 24.6; Effect [30]: 39.1 |
| CC(=O)Oc1ccc(C(C)(C)C(C)(C)c2ccc(OC(C)=O)c(OC(C)=O)c2)cc1OC(C)=O | 1.5e+06 | 0.00023 | 0.00021 | 11.4 |  | 12.6 | 37.8 | 41.6 | 13.3 |  |  | 14.2 |  |  |  | 37.8 |  |  | 13.5 | 0.3 | Effect [28]: 13.8; Effect [32]: 13.8; Effect [30]: 13.6; Effect [33]: 36.4; Inhibition [34]: 18.3% |

Continued, in another order:

| Ka [1] [M⁻¹] | RA [2] | RAC [12] | Structure (SMILES) | Effect [3] | Effect [4] | Effect [8] | Effect [9] | Effect [10] | Inhibition [13] [%] | Effect [14] | Effect [15] | Effect [16] | Effect [17] | Effect [18] | Effect [19] | Effect [20] | Effect [21] | Effect [22] | Inhibition [24] [%] | Inhibition [25] [%] | also measured |
| --- | --- | --- | --- | --- | --- | --- | --- | --- | --- | --- | --- | --- | --- | --- | --- | --- | --- | --- | --- | --- | --- |
| 290000 | 4.3e-05 | 4e-05 | CC(C)(c1cc(O)cc(O)c1)C(C)(C)c1cc(O)cc(O)c1 | 9.6 | 38.9 | 11.3 | 30.6 | 40.4 | 11.7 |  |  |  |  |  |  |  |  |  |  |  | Effect [5]: 8.5; Effect [6]: 9.4; Effect [7]: 9; Effect [11]: 14.3 |
| 6.7e+07 | 0.01 | 0.0093 | CC(C)(c1cccc(O)c1)C(C)(C)c1cccc(O)c1 | 9.2 |  | 11.2 |  | 20.4 |  | 13.4 | 15.7 | 14.6 | 23.4 | 15.4 | 9.8 | 28.7 | 19.4 | 33.9 | 43.2 | 70.3 | Inhibition [23]: 26.5%; Inhibition [26]: 73.6%; Inhibition [27]: 60.5% |
| 7.3e+07 | 0.011 | 0.01 | CC(C)(c1ccc(O)cc1)C(C)(C)c1ccc(O)cc1 | 9.2 |  | 11.2 |  | 19.4 |  | 14.3 | 15.7 | 13.3 | 24.4 | 15.8 | 10.6 | 28 | 19.3 | 37.3 | 45.4 | 73.5 | Inhibition [31]: 15.4%; Inhibition [26]: 73.5%; Inhibition [27]: 57.3% |
